≈ marks a conversion by molar mass, not a printed value. Calls of active or inactive are those of the source. No cut-off for these calls is given here.

The IC50 is the concentration needed to halve the response being measured. A low value points to inhibition by little substance.

In test [1] the test system is HL-60. In words: Cytotoxicity against human HL60 cells at 10 ug/mL after 72 hrs by MTT assay. (Tetrazolium dyes change colour on reduction, which living cells bring about.)
Test [2] has as its system HL-60. Nature of the test: Cytotoxicity against human HL60 cells after 72 hrs by MTT assay. The format is functional, cell-based. The following applies: HL-60, 72 h. The gist of the method: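 HL-60 cells kept in RPMI 1640 with heat-inactivated 10% FBS, penicillin and streptomycin. Seeded at 4 × 10^4 cells/mL and preincubated 24 h at 37 °C in air/CO2 (19:1). Sample added in EtOH-H2O (1:1) to final 0.1-10 µg/mL, vehicle alone in controls. Incubated 72 h more, growth read by modified MTT (Sargent and Taylor). IC50 taken from dose-response curve. Triplicate.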

The test system of test [3] is HL-60. Nature of the test: Induction of apoptosis in human HL60 cells by morphology study. It counts as functional, cell-based.
Test [4] concerns HL-60. Nature of the test: Induction of apoptosis in human HL60 cells assessed as caspase-3 activation at 20 ug/ml after 6 hrs. It counts as functional, cell-based. The method, boiled down: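 HL-60 cells (2 × 10^6) treated 6 h at 37 °C at 0, 10 or 20 µg/mL, with 10 µg/mL etoposide as reference, then lysed on ice. Lysate equivalent to 200 µg protein mixed with reaction buffer containing DEVD-pNA. Incubated 2 h at 37 °C, released pNA read at 405 nm. Mean ± SE of triplicates.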

Test [5] concerns HL-60. Nature of the test: Induction of DNA fragmentation in human HL60 cells at 20 ug/ml after 18 hrs by agarose gel electrophoresis. The format is functional, cell-based. The gist of the method:
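HL-60 cells treated 18 h at 37 °C at 0, 10 or 20 µg/mL, with 10 µg/mL etoposide as reference. Genomic DNA extracted from 2 × 10^6 cells by kit with RNase A step. Run on 2% agarose in 40 mM Tris-acetate (pH 7.4) at 50 V for 1 h. Ladder pattern viewed under UV.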

Consider `C[C@@H]1CC[C@@]2(OC1)O[C@H]1C[C@H]3[C@@H]4CC[C@@H]5C[C@@H](O[C@@H]6O[C@H](CO)[C@@H](O[C@@H]7O[C@H](CO)[C@@H](O)[C@H](O)[C@H]7O)[C@H](O)[C@H]6O)CC[C@]5(C)[C@H]4CC(=O)[C@]3(C)[C@H]1[C@@H]2C`, for which the outcome with HL-60 [1] was inactive.
The same measure, in the same setting: for `C[C@@H]1CC[C@@]2(OC1)O[C@H]1C[C@H]3[C@@H]4CC[C@@H]5C[C@@H](O[C@@H]6O[C@H](CO)[C@H](O)[C@H](O[C@@H]7O[C@H](CO)[C@@H](O)[C@H](O)[C@H]7O)[C@H]6O)CC[C@]5(C)[C@H]4CC(=O)[C@]3(C)[C@H]1[C@@H]2C` the value was “inactive”.
As to `C[C@@H]1CC[C@@]2(OC1)O[C@H]1C[C@H]3[C@@H]4CC[C@@H]5C[C@@H](O[C@@H]6O[C@H](CO)[C@H](O[C@@H]7O[C@H](CO)[C@@H](O)[C@H](O)[C@H]7O[C@@H]7O[C@H](CO)[C@@H](O)[C@H](O)[C@H]7O)[C@H](O)[C@H]6O)CC[C@]5(C)[C@H]4CC[C@]3(C)[C@H]1[C@@H]2C`, in the test with HL-60 [2], the IC50 is 4.9 µg/mL (≈ 5.43 µM). For the same molecule, the result with HL-60 [3] and in the test with HL-60 [4] was Active.
Turning to `C[C@@H]1CC[C@@]2(OC1)O[C@H]1C[C@H]3[C@@H]4CC[C@@H]5C[C@@H](O[C@@H]6O[C@H](CO)[C@@H](O[C@@H]7O[C@H](CO)[C@@H](O)[C@H](O)[C@H]7O)[C@H](O)[C@H]6O)[C@@H](O)C[C@]5(C)[C@H]4CC[C@]3(C)[C@H]1[C@@H]2C`, the outcome in the test on HL-60 [1] was inactive.
Still for that read-out and setting: next, `C[C@@H]1CC[C@@]2(OC1)O[C@H]1C[C@H]3[C@@H]4CC[C@@H]5C[C@@H](O[C@@H]6O[C@H](CO)[C@H](O[C@@H]7O[C@H](CO)[C@@H](O)[C@H](O)[C@H]7O[C@@H]7O[C@H](CO)[C@@H](O)[C@H](O)[C@H]7O)[C@H](O)[C@H]6O)[C@@H](O)C[C@]5(C)[C@H]4CC[C@]3(C)[C@H]1[C@@H]2C`: “inactive”.
Molecule `C[C@@H]1CC[C@@]2(OC1)O[C@H]1C[C@H]3[C@@H]4CC[C@@H]5C[C@@H](O[C@@H]6O[C@H](CO)[C@@H](O[C@@H]7O[C@H](CO)[C@@H](O)[C@H](O)[C@H]7O)[C@H](O)[C@H]6O)CC[C@]5(C)[C@H]4CC[C@]3(C)[C@H]1[C@@H]2C` yielded an IC50 in the test on HL-60 [2] of 4.9 µg/mL (≈ 6.61 µM). Also, the outcome with HL-60 [5], in the test on HL-60 [3] and in the test on HL-60 [4] was Active.
Regarding `C[C@@H]1CC[C@@]2(OC1)O[C@H]1C[C@H]3[C@@H]4CC[C@@H]5C[C@@H](O[C@@H]6O[C@H](CO)[C@H](O)[C@H](O[C@@H]7O[C@H](CO)[C@@H](O)[C@H](O)[C@H]7O)[C@H]6O)CC[C@]5(C)[C@H]4CC[C@]3(C)[C@H]1[C@@H]2C`, half-maximal inhibition in the test on HL-60 [2] (IC50) required 7 µg/mL (≈ 9.45 µM). The result with HL-60 [3] was inactive.
Turning to `CO[C@]1(CC[C@@H](C)CO[C@@H]2O[C@H](CO)[C@@H](O)[C@H](O)[C@H]2O)O[C@H]2C[C@H]3[C@@H]4CC[C@@H]5C[C@@H](O[C@@H]6O[C@H](CO)[C@@H](O[C@@H]7O[C@H](CO)[C@@H](O)[C@H](O)[C@H]7O)[C@H](O)[C@H]6O)CC[C@]5(C)[C@H]4CC[C@]3(C)[C@H]2[C@@H]1C`, the result in the test on HL-60 [1] was inactive.
Still for that read-out and setting: for `C[C@@H]1CC[C@@]2(OC1)O[C@H]1C[C@H]3[C@@H]4CC[C@@H]5C[C@@H](O[C@@H]6O[C@H](CO)[C@H](O[C@@H]7O[C@H](CO)[C@@H](O)[C@H](O)[C@H]7O)[C@H](O)[C@H]6O[C@@H]6O[C@H](CO)[C@@H](O)[C@H](O)[C@H]6O)[C@@H](O)C[C@]5(C)[C@H]4CC[C@]3(C)[C@H]1[C@@H]2C` the value was “inactive”.

These data come from ChEMBL document CHEMBL1154200, “Steroidal glycosides from Agave utahensis and their cytotoxic activity” (J Nat Prod, 2009).
